The record followed here is ChEMBL document CHEMBL4715918, “Syntheses and evaluation of acridone-naphthalimide derivatives for regulating oncogene PDGFR-β expression” (Bioorg Med Chem, 2021).

The pKd is −log10 of the Kd, conventionally taken in molar units. Low readings indicate a large Kd, high ones a small Kd. Usually ΔTm stands for the shift of the melting midpoint relative to a reference.

pKd: −log10 of the molar value.

Data set [1] concerns MCF7. Briefly: Induction of cell cycle arrest in human MCF7 cells assessed as accumulation at G2/M phase after 48 hrs by propidium iodide staining based flow cytometric analysis. The format is functional. Particulars: dose 0.625-10 µM. Put shortly: (§1)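 MCF-7 cells, 2 × 10^5/well, were pre-grown 12 h, then treated with 10, 5, 2.5, 1.25, 0.625 μM compound or DMSO. Cells were fixed in 75% ethanol at −20 °C overnight. Staining was 50 μg/mL PI with RNase A, 30 min at room temperature in the dark. Flow cytometry collected 10,000 events; phase distribution was determined.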
On the technique in general: In flow cytometry, cells or beads pass a laser one at a time.

Data set [2] relates to MCF7. The experiment in a line: Binding affinity to wild type PDGFRbeta promoter (unknown origin) in human MCF7 cells assessed as down regulation of PDGFRbeta expression at 1.25 to 20 uM after 12 hrs. Particulars: dose 1.25-20 µM.
For data set [3], the system named is MCF7. The experiment in a line: Induction apoptosis in human MCF7 cells incubated for 24 hrs by Annexin-FTTC/PI staining based flow cytometric analysis. Format: functional, cell-based. Particulars: dose 1.25-5 µM.
The nature of data set [4]: Toxicity in nude BALB/c mouse xenografted with human MCF7 cells assessed as heart weight at 2.5 to 10 mg/kg, ip administered for 34 days. Format: organism-based. Particulars: in vivo, 816 h, dose 2.5-10 mg/kg, time 34 day. In outline: (§2)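 Nude BALB/c females bearing subcutaneous MCF-7 xenografts were dosed ip once daily for 34 days at 2.5, 5.0 or 10 mg/kg, with saline vehicle (100 µL) as control. Body weight was recorded every 2 days. After euthanasia by cervical dislocation, heart, liver, spleen and kidney were removed and weighed.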
(In general: Xenograft models place foreign cells or tissue in a host animal.)

The nature of data set [5]: Binding affinity to FAM-labeled 5'-biotin-d [GCGTCCACCCTCCCTGCCCCGCCGCCCCCCCITCTCCCAGC]-3' i-motif DNA (unknown origin) by microscale thermophoresis assay. Put shortly:
(§3)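 Microscale thermophoresis with DNA held constant at 1 µM. Compound serially diluted 3:4 from 10 µM over 12 points. Samples run in standard glass capillaries with LED and laser power both at 20%. KD derived by fitting.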
Background: Microscale thermophoresis detects binding through changes in fluorescence in a small temperature gradient.

Data set [6] concerns MCF7. Briefly: Induction apoptosis in human MCF7 cells assessed as early apoptotic cells at 5 uM incubated for 24 hrs by Annexin-FTTC/PI staining based flow cytometric analysis (reference value: 0.28%). Format: functional.
Data set [7] has as its system MCF7. The experiment in a line: Induction of cell cycle arrest in human MCF7 cells assessed as accumulation at G0/G1 phase at 0.625 to 10 uM after 48 hrs by propidium iodide staining based flow cytometric analysis (reference value: 75.7%). Format: functional. Particulars: dose 0.625-10 µM. In outline: as §1
Data set [8] can be described thus: Binding affinity to FAM-labeled 5'-biotin-d[TATAGCTATA-HEG-TATAGCTATA]- 3' duplex DNA (unknown origin) by microscale thermophoresis assay. In outline: as §3
For data set [9], the system named is MCF7. Briefly: Antiinvasive activity in human MCF7 cells assessed as reduction in cell migration by microscopic method. The format is functional, cell-based. Particulars: dose […], time 24-48 hrs. Put shortly:
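Scratch assay: MCF-7 seeded 300,000 cells/well, grown 24 h at 37 °C/5% CO2, then a cross-shaped scrape was made through the monolayer with a pipet tip. Cells were exposed to 5, 2.5, 1.25, 0.625, 0.3125 μM compound or DMSO control. Wounded areas were photographed by microscopy at 0, 24 and 48 h.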

The next data set concerns Quadruplex DNA. The experiment in a line: Binding affinity to 5'-FAM-GGGAGAAGGGGGGGCGGCGGGGCAGGGAGGGTGGAC-TAMRA-3' G4-quadruplex DNA (unknown origin) assessed as stabilization G4-quadruplex structure by measuring increase in I585/I518 ratio by FRET assay. Particulars: dose 2-10 equiv. Format: nucleic-acid assay. Put shortly:
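FRET probe dual-labelled FAM/TAMRA, annealed, 10 µM in 10 mM Tris-HCl pH 7.4 with 10 mM KCl; compound added in equal volume. Emission 500–700 nm recorded, corrected for compound signal in the same buffer; I585/I518 ratio compared.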

Data set [10] deals with MCF7. Briefly: Induction apoptosis in human MCF7 cells assessed as late apoptotic cells at 2.5 uM incubated for 24 hrs by Annexin-FTTC/PI staining based flow cytometric analysis (reference value: 0%). Format: functional.
Data set [11] deals with MCF7. Briefly: Antitumour activity against human MCF7 cells xenografted in ip dosed nude BALB/c mouse assessed as tumour growth inhibition administered for 34 days. Particulars: dose 2.5-10 mg/kg, time 34.0 day. The format is functional, organism-based.
The test system of data set [12] is MCF7. Briefly: Binding affinity to wild type PDGFRbeta promoter (unknown origin) in human MCF7 cells after 48 hrs by dual luciferase reporter assay. The format is cell-based. In outline:
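MCF-7 cells were transfected with 200 ng psiCHECK2 plasmid carrying the wild-type PDGFR-β promoter. After 4 h, compound was added at various concentrations and cells were incubated 48 h at 37 °C. Cells were washed with cold PBS and dual-luciferase signals read for 10 s. Renilla activity was normalised to firefly.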

Data set [13] is described as follows: Binding affinity to 5'-biotin-d [GCGTCCACCCTCCCTGCCCCGCCGCCCCCCCITCTCCCAGC]-3' i-motif DNA (unknown origin) assessed as change in melting temperature at 10 uM by CD spectroscopy. Put shortly: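 Oligomer 2 µM in BPES buffer pH 5.5, heated to 95 °C for 5 min, cooled slowly and held at 4 °C overnight. Ligand 10 µM. CD ellipticity followed at 288 nm from 25–95 °C (1 mm cuvette); Tm derived, ΔTm against DNA alone.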

The subject of data set [14] is MCF7. Briefly: Antitumour activity against human MCF7 cells xenografted in nude BALB/c mouse assessed as tumour volume at 2.5 mg/kg, ip administered for 34 days (reference value: 1530 mm3). The format is functional. Particulars: time 34 day.
In data set [15] the test system is MCF7. The experiment in a line: Induction apoptosis in human MCF7 cells assessed as necrotic cells at 1.25 uM incubated for 24 hrs by Annexin-FTTC/PI staining based flow cytometric analysis (reference value: 0.11%). Format: functional.
Data set [16] has as its system MCF7. Briefly: Induction apoptosis in human MCF7 cells assessed as viable cells at 1.25 uM incubated for 24 hrs by Annexin-FTTC/PI staining based flow cytometric analysis (reference value: 99.7%). The format is functional. Particulars: read-out: Activity.
Data set [17] has as its system MCF7. Briefly: Inhibition of colony formation in human MCF7 cells after 7 days by crystal staining based assay. The format is functional, cell-based. Particulars: dose 0.3125-2.5 µM, time 7.0 day. Put shortly:
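MCF-7 cells were seeded at 1,000/well and grown 24 h, then exposed 7 days to 2.5, 1.25, 0.625, 0.3125 μM compound or DMSO. Colonies were fixed in methanol, stained with crystal violet and imaged.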

Data set [18] can be described thus: Toxicity in nude BALB/c mouse xenografted with human MCF7 cells assessed as spleen weight at 2.5 to 10 mg/kg, ip administered for 34 days. Conditions: in vivo, 816 h, dose 2.5-10 mg/kg, time 34 day. Format: organism-based. In outline:
as §2

Data set [19] in a line: Toxicity in nude BALB/c mouse xenografted with human MCF7 cells assessed as reduction in body weight at 2.5 to 10 mg/kg, ip administered for 34 days. Particulars: in vivo, 816 h, dose 2.5-10 mg/kg, time 34 day. Format: organism-based. Put shortly:
as §2

Data set [20] in a line: Binding affinity to 5'-FAM-GCGTCCACCCTCCCTGCCCCGCCGCCCCCCCTTCTCCCAGC-TAMRA-3' i-motif DNA (unknown origin) at pH 5.5 assessed as unfolding i-motif structure.
Data set [21] has as its system MCF7. Briefly: Induction apoptosis in human MCF7 cells assessed as early apoptotic cells at 2.5 uM incubated for 24 hrs by Annexin-FTTC/PI staining based flow cytometric analysis (reference value: 0.28%). The format is functional.
The subject of data set [22] is MCF7. Briefly: Induction apoptosis in human MCF7 cells assessed as necrotic cells at 5 uM incubated for 24 hrs by Annexin-FTTC/PI staining based flow cytometric analysis (reference value: 0.11%). The format is functional.

For `Cc1ccc2c(c1)c(=O)c1cc(C(=O)NCCCN(C)CCCN3C(=O)c4cccc5c(N6CCN(C)CC6)ccc(c45)C3=O)ccc1n2-c1ccc(C(=O)NCCCN(C)CCCN2C(=O)c3cccc4c(N5CCN(C)CC5)ccc(c34)C2=O)cc1`, the Activity entry in the data set with MCF7 [1] is “Dose-dependent effect”; in the data set on MCF7 [2], “Dose-dependent effect”; with MCF7 [3] it was “Dose-dependent effect”; in data set [4] it was “Non-Toxic”; in the data set with MCF7 [6], 33.5%; with MCF7 [7], 48.1%. For the same molecule, the Activity entry in the data set with MCF7 [9] was “Dose-dependent effect”; in the data set with Quadruplex DNA, “Dose-dependent effect”; in the data set with MCF7 [10], 1.96%; in the data set with MCF7 [11], “Dose-dependent effect”; with MCF7 [12], “Dose-dependent effect”; with MCF7 [14], 985.1 mm3. The Activity in the data set with MCF7 [15] is 0.43%; in [18], “Non-Toxic”; in data set [19], “Non-Toxic”; in data set [20] it was “Dose-dependent effect”; with MCF7 [21], 26.1%; with MCF7 [22], 2.42%. Also, the pKd was 5.34 in data set [5] and 3.28 in data set [8]. Also, in data set [13], the thermal shift (ΔTm) was -16.7 °C. In addition, the viability at 1.25 µM in the data set with MCF7 [16] worked out at 91.4%. Besides, in the data set with MCF7 [17], the inhibition entry is “Dose-dependent effect”.
